According to ChEMBL document CHEMBL1138555, “N-acylated and N,N'-diacylated imidazolidine-2-thione derivatives and N,N'-diacylated tetrahydropyrimidine-2(1H)-thione analogues: synthesis and antiproliferative activity” (Eur J Med Chem, 2009):

How the values were obtained:
MT4 = experiment: Antiproliferative activity against human MT4 cells assessed as reduction of growth by MTT assay; format: functional, cell-based
Method in brief: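 MT-4 lymphoblastoid T cells (ATCC) in RPMI 1640 with 10% FCS, penicillin/streptomycin, checked for mycoplasma. 1 × 10⁴ mock-infected cells per well with serial dilutions from a 100 mM DMSO stock. Incubated 4 days at 37 °C, viable cells counted by MTT. IC50 versus untreated controls by linear regression. Mean of three separate experiments.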

TK-10 = experiment: Growth inhibition of human TK10 cells after 48 hrs by sulforhodamine B assay; format: functional; conditions: TK-10, 48 h
Method in brief: (§1)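 NCI in vitro panel screen. Compounds tested at five 10-fold dilutions, 10^-4 to 10^-8 M. Cells in 96-well plates were exposed for the last 48 h of a 72 h incubation. Viability/growth was read by sulforhodamine B protein assay. GI50 is the concentration giving 50% growth inhibition. Values beyond the tested range are reported as greater or less than the maximum or minimum concentration.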

[1] = Growth inhibition of human […] cells after 48 hrs by sulforhodamine B assay; format: functional
Method in brief: (§2)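 NCI screen panel. Five 10-fold concentrations from 10^-4 to 10^-8 M. Exposure for the last 48 h of a 72 h incubation. Growth estimated by sulforhodamine B protein assay. GI50 is the concentration giving 50% growth inhibition. Where that level was not reached or was exceeded, the value is given as above or below the highest or lowest concentration tested.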

MDA-MB-435 = experiment: Growth inhibition of human MDA-MB-435 cells after 48 hrs by sulforhodamine B assay; format: functional; conditions: MDA-MB-435, 48 h; method in brief: as §2
HL-60(TB) = experiment: Growth inhibition of human HL-60(TB) cells after 48 hrs by sulforhodamine B assay; format: functional; conditions: HL-60, 48 h
Method in brief: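 NCI 60-cell-line screen protocol: cells exposed to compound at five 10-fold dilutions from 10^-4 to 10^-8 M for the last 48 h of a 72 h incubation. Sulforhodamine B protein assay estimated viability/growth. GI50 (50% growth inhibition) derived; where not reached or exceeded, reported as greater or less than the highest or lowest concentration tested.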

MOLT-4 = experiment: Growth inhibition of human MOLT4 cells after 48 hrs by sulforhodamine B assay; format: functional; conditions: MOLT-4, 48 h; method in brief: as §2
T47D = experiment: Growth inhibition of human T47D cells after 48 hrs by sulforhodamine B assay; format: functional; method in brief: as §1
NCI/ADR-RES = experiment: Growth inhibition of human NCI/ADR-RES cells after 48 hrs by sulforhodamine B assay; format: functional; method in brief: as §2
OVCAR-8 = experiment: Growth inhibition of human OVCAR8 cells after 48 hrs by sulforhodamine B assay; format: functional; conditions: OVCAR-8, 48 h; method in brief: as §2
SK-MEL-2 = experiment: Growth inhibition of human SK-MEL-2 cells after 48 hrs by sulforhodamine B assay; format: functional; conditions: SK-MEL-2, 48 h; method in brief: as §2
A549 = experiment: Growth inhibition of human A549 cells after 48 hrs by sulforhodamine B assay; format: functional; conditions: A549, 48 h; method in brief: as §2
SF-295 = experiment: Growth inhibition of human SF295 cells after 48 hrs by sulforhodamine B assay; format: functional; conditions: SF-295, 48 h; method in brief: as §2
SK-MEL-28 = experiment: Growth inhibition of human SK-MEL-28 cells after 48 hrs by sulforhodamine B assay; format: functional; conditions: SK-MEL-28, 48 h; method in brief: as §2
NCI-H23 = experiment: Growth inhibition of human NCI-H23 cells after 48 hrs by sulforhodamine B assay; format: functional; conditions: NCI-H23, 48 h; method in brief: as §2
BT-549 = experiment: Growth inhibition of human BT549 cells after 48 hrs by sulforhodamine B assay; format: functional; conditions: BT-549, 48 h; method in brief: as §2
UACC-62 = experiment: Growth inhibition of human UACC62 cells after 48 hrs by sulforhodamine B assay; format: functional; conditions: UACC-62, 48 h; method in brief: as §1
UACC-257 = experiment: Growth inhibition of human UACC257 cells after 48 hrs by sulforhodamine B assay; format: functional; conditions: UACC-257, 48 h; method in brief: as §1
NCI-H460 = experiment: Growth inhibition of human NCI-H460 cells after 48 hrs by sulforhodamine B assay; format: functional; conditions: NCI-H460, 48 h; method in brief: as §2
KM12 = experiment: Growth inhibition of human KM12 cells after 48 hrs by sulforhodamine B assay; format: functional; conditions: KM12, 48 h; method in brief: as §2
ACHN = experiment: Growth inhibition of human ACHN cells after 48 hrs by sulforhodamine B assay; format: functional; method in brief: as §2
SW-620 = experiment: Growth inhibition of human SW620 cells after 48 hrs by sulforhodamine B assay; format: functional; conditions: SW-620, 48 h; method in brief: as §1
HCT-116 = experiment: Growth inhibition of human HCT116 cells after 48 hrs by sulforhodamine B assay; format: functional; conditions: HCT-116, 48 h; method in brief: as §2
HT-29 = experiment: Growth inhibition of human HT-29 cells after 48 hrs by sulforhodamine B assay; format: functional; conditions: HT-29, 48 h; method in brief: as §2
786-0 = experiment: Growth inhibition of human 786-0 cells after 48 hrs by sulforhodamine B assay; format: functional; conditions: 786-0, 48 h; method in brief: as §2
IGROV-1 = experiment: Growth inhibition of human IGROV1 cells after 48 hrs by sulforhodamine B assay; format: functional; conditions: IGROV-1, 48 h; method in brief: as §2
SK-OV-3 = experiment: Growth inhibition of human SKOV3 cells after 48 hrs by sulforhodamine B assay; format: functional; conditions: SK-OV-3, 48 h; method in brief: as §2
K562 = experiment: Growth inhibition of human K562 cells after 48 hrs by sulforhodamine B assay; format: functional; conditions: K562, 48 h; method in brief: as §2
OVCAR-3 = experiment: Growth inhibition of human OVCAR-3 cells after 48 hrs by sulforhodamine B assay; format: functional; conditions: OVCAR-3, 48 h; method in brief: as §2
MDA-MB-231 = experiment: Growth inhibition of human MDA-MB-231 cells after 48 hrs by sulforhodamine B assay; format: functional; conditions: MDA-MB-231, 48 h; method in brief: as §2
CAKI-1 = experiment: Growth inhibition of human Caki1 cells after 48 hrs by sulforhodamine B assay; format: functional; conditions: CAKI-1, 48 h; method in brief: as §2
HCT-15 = experiment: Growth inhibition of human HCT15 cells after 48 hrs by sulforhodamine B assay; format: functional; conditions: HCT-15, 48 h; method in brief: as §2
UO-31 = experiment: Growth inhibition of human UO31 cells after 48 hrs by sulforhodamine B assay; format: functional; conditions: UO-31, 48 h; method in brief: as §1
RXF 393 = experiment: Growth inhibition of human RXF393 cells after 48 hrs by sulforhodamine B assay; format: functional; conditions: RXF 393, 48 h; method in brief: as §2
HOP-62 = experiment: Growth inhibition of human HOP62 cells after 48 hrs by sulforhodamine B assay; format: functional; conditions: HOP-62, 48 h; method in brief: as §2
SNB-19 = experiment: Growth inhibition of human SNB19 cells after 48 hrs by sulforhodamine B assay; format: functional; conditions: SNB-19, 48 h; method in brief: as §1
Malme-3M = experiment: Growth inhibition of human MALME-3M cells after 48 hrs by sulforhodamine B assay; format: functional; method in brief: as §2
EKVX = experiment: Growth inhibition of human EKVX cells after 48 hrs by sulforhodamine B assay; format: functional; method in brief: as §2
SN12C = experiment: Growth inhibition of human SN12C cells after 48 hrs by sulforhodamine B assay; format: functional; method in brief: as §1
U-251 = experiment: Growth inhibition of human U251 cells after 48 hrs by sulforhodamine B assay; format: functional; conditions: U-251, 48 h; method in brief: as §1
PC-3 = experiment: Growth inhibition of human PC3 cells after 48 hrs by sulforhodamine B assay; format: functional; conditions: PC-3, 48 h; method in brief: as §2
SNB-75 = experiment: Growth inhibition of human SNB75 cells after 48 hrs by sulforhodamine B assay; format: functional; conditions: SNB-75, 48 h; method in brief: as §1
NCI-H322M = experiment: Growth inhibition of human NCI-H322M cells after 48 hrs by sulforhodamine B assay; format: functional; method in brief: as §2
COLO 205 = experiment: Growth inhibition of human COLO205 cells after 48 hrs by sulforhodamine B assay; format: functional; conditions: COLO 205, 48 h; method in brief: as §2
HOP-92 = experiment: Growth inhibition of human HOP92 cells after 48 hrs by sulforhodamine B assay; format: functional; conditions: HOP-92, 48 h; method in brief: as §2
SK-MEL-5 = experiment: Growth inhibition of human SK-MEL-5 cells after 48 hrs by sulforhodamine B assay; format: functional; conditions: SK-MEL-5, 48 h; method in brief: as §2
M14 = experiment: Growth inhibition of human M14 cells after 48 hrs by sulforhodamine B assay; format: functional; conditions: M14, 48 h; method in brief: as §2
LOX IMVI = experiment: Growth inhibition of human LOXIMVI cells after 48 hrs by sulforhodamine B assay; format: functional; method in brief: as §2
OVCAR-4 = experiment: Growth inhibition of human OVCAR4 cells after 48 hrs by sulforhodamine B assay; format: functional; conditions: OVCAR-4, 48 h; method in brief: as §2
SF-268 = experiment: Growth inhibition of human SF268 cells after 48 hrs by sulforhodamine B assay; format: functional; conditions: SF-268, 48 h; method in brief: as §2

O=C(c1ccc(Cl)cc1)N1CCN(C(=O)c2ccc(Cl)cc2)C1=S
IC50 (MT4): 9.9 µM

O=C(c1ccc(Cl)cc1)N1CCCN(C(=O)c2ccc(Cl)cc2)C1=S
IC50 (MT4): 38 µM

COC(=O)/C(=C\N1CCN(C(=O)c2ccco2)C1=S)C(C)=O
GI50 (TK-10): 3.5 µM | GI50 [1]: 5.5 µM | GI50 (MDA-MB-435): 4.5 µM | GI50 (HL-60(TB)): 7.5 µM | GI50 (MOLT-4): 20.8 µM | GI50 (T47D): 6 µM | GI50 (NCI/ADR-RES): 22.2 µM | GI50 (OVCAR-8): 27.8 µM | GI50 (SK-MEL-2): 15.2 µM | IC50 (MT4): 7 µM | GI50 (A549): 19.3 µM | GI50 (SF-295): 18.6 µM | GI50 (SK-MEL-28): 9.1 µM | GI50 (NCI-H23): 12.2 µM | GI50 (BT-549): 3.5 µM | GI50 (UACC-62): 11.5 µM | GI50 (UACC-257): 17.2 µM | GI50 (NCI-H460): 2.3 µM | GI50 (KM12): 3 µM | GI50 (ACHN): 4.1 µM | GI50 (SW-620): 3.9 µM | GI50 (HCT-116): 7.4 µM | GI50 (HT-29): 15.8 µM | GI50 (786-0): 11.2 µM | GI50 (IGROV-1): 10.4 µM | GI50 (SK-OV-3): 31.3 µM | GI50 (K562): 10.2 µM | GI50 (OVCAR-3): 2.7 µM | GI50 (MDA-MB-231): 9 µM | GI50 (CAKI-1): 2.8 µM | GI50 (HCT-15): 2.2 µM | GI50 (UO-31): 13.5 µM | GI50 (RXF 393): 4.4 µM | GI50 (HOP-62): 20.6 µM | GI50 (SNB-19): 41.7 µM | GI50 (Malme-3M): 5.6 µM | GI50 (EKVX): 2.6 µM | GI50 (SN12C): 5.9 µM | GI50 (U-251): 5.5 µM | GI50 (PC-3): 18.1 µM | GI50 (SNB-75): 21 µM | GI50 (NCI-H322M): 12.4 µM | GI50 (COLO 205): 12.6 µM | GI50 (HOP-92): 20.8 µM | GI50 (SK-MEL-5): 5.3 µM | GI50 (M14): 10.7 µM | GI50 (LOX IMVI): 1.6 µM | GI50 (OVCAR-4): 17.4 µM | GI50 (SF-268): 5.8 µM

O=C(c1cccc2ccccc12)N1CCN(C(=O)c2cccc3ccccc23)C1=S
IC50 (MT4): 13 µM

Cc1ccc(C(=O)N2CCN(C=O)C2=S)cc1
IC50 (MT4): 31 µM

CC(=O)N1CCN(C(C)=O)C1=S
IC50 (MT4): > 100 µM

Cc1ccc(C(=O)N2CCN(C(=O)c3ccc(C)cc3)C2=S)cc1
IC50 (MT4): 35 µM

COc1cc(C(=O)N2CCCN(C(=O)c3cc(OC)c(OC)c(OC)c3)C2=S)cc(OC)c1OC
IC50 (MT4): > 100 µM

Cc1ccc(C(=O)N2CCCN(C(=O)c3ccc(C)cc3)C2=S)cc1
IC50 (MT4): > 100 µM

CC(C)(C)C(=O)/C(C#N)=C/N1CCN(C(=O)c2ccco2)C1=S
IC50 (MT4): 14 µM

O=C(c1ccc(Cl)c(Cl)c1)N1CCCN(C(=O)c2ccc(Cl)c(Cl)c2)C1=S
IC50 (MT4): 72 µM

CC(=O)N1CCN(C=O)C1=S
IC50 (MT4): > 100 µM

N#CC(C#N)=CN1CCN(C(=O)c2ccco2)C1=O
IC50 (MT4): > 100 µM

O=C(c1cccs1)N1CCCN(C(=O)c2cccs2)C1=S
IC50 (MT4): > 100 µM

O=CN1CCN(C(=O)/C=C/c2ccccc2)C1=S
IC50 (MT4): > 100 µM

O=C(c1ccc(Cl)c([N+](=O)[O-])c1)N1CCN(C(=O)c2ccc(Cl)c([N+](=O)[O-])c2)C1=S
IC50 (MT4): 11 µM
